In BindingDB's records for doi:10.1021/jm00053a001 (Merck Sharp and Dohme Research Laboratories, 1993):
Blank lines part the entries; values can stand above or below the compound they belong to. Where a SMILES comes first, the peptide text is derived from it.

Columns and labels:
Substance-K receptor = biological target: T1, Substance-K receptor (Rattus norvegicus, UniProt P16610); assay: Inhibition of eledoisin binding to NK-2 receptor in rat vas deferens
T1 sequence (P16610 whole entry): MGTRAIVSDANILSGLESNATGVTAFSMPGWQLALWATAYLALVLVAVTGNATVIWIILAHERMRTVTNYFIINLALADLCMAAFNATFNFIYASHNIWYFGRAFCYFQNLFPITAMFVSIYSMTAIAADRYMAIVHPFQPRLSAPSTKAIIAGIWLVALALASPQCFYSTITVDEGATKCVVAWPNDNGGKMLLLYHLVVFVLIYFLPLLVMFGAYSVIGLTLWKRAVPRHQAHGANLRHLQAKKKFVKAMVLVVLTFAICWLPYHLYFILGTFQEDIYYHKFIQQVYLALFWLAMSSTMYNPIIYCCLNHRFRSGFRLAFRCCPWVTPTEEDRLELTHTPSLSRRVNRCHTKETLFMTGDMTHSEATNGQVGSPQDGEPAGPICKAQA
In short: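 Vas deferens from Sprague-Dawley rats (200–300 g), electrically stimulated contractions with supramaximal rectangular bipolar pulses. Eledoisin log dose-response curves; antagonism taken from rightward shift. pA2 by Schild regression over three or more antagonist concentrations, or apparent pA2 from one antagonist concentration via the standard Schild equation assuming unit slope.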

Substance-P receptor = Substance-P receptor (Cavia porcellus, UniProt P30547); assay: Tested for antagonist activity toward NK-1 receptor in guinea pig ileum against the agonist eledoisin (mean +/-, n=4)
Chain of Substance-P receptor (P30547 whole entry): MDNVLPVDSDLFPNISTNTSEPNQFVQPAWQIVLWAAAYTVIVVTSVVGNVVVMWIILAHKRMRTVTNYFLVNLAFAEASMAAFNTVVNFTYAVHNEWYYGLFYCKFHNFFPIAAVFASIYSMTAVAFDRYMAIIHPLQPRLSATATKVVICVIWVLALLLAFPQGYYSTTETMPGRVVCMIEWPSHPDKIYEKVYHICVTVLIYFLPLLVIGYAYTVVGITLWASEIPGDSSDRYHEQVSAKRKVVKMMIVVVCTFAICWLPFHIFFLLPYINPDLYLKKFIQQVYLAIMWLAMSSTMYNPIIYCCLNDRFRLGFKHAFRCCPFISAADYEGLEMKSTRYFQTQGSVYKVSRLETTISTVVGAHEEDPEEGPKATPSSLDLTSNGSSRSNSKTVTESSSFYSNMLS
In short: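 Guinea pig (male Dunkin-Hartley, 300–400 g) small-intestine longitudinal muscle, isometric contraction in Krebs-Henseleit at 37 °C with atropine, mepyramine, methysergide (each 5 μM) and indomethacin (1 μM). Antagonism measured as rightward shift of log dose-response curves to eledoisin. pA2 from Schild regression (least squares, three or more antagonist concentrations, three or more observations each), or apparent pA2 at a single concentration assuming unit slope (mean of 3–4 observations).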

Neuromedin-K receptor = biological target: T2, Neuromedin-K receptor (Rattus norvegicus, UniProt P16177); assay: Tested for antagonist activity toward NK-3 receptor in rat portal vein against the agonist eledoisin (mean +/-, n=4)
T2 sequence (P16177 whole entry): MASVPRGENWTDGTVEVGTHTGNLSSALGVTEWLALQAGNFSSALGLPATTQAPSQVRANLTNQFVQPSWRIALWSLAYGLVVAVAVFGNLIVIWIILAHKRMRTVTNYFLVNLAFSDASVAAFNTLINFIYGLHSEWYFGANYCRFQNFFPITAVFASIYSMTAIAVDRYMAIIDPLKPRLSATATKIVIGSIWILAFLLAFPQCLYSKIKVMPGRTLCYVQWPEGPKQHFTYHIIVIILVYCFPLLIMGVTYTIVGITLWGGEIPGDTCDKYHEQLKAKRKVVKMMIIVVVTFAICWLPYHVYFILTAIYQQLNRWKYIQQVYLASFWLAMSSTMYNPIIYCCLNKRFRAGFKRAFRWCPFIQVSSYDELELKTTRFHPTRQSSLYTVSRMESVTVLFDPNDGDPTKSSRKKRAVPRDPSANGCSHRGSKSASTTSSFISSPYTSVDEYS
In short: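 Rat portal vein longitudinal strips; frequency and amplitude of myogenic contractions recorded. Antagonist activity derived from rightward shift of eledoisin log dose-response curves. pA2 by Schild regression, least squares, three or more antagonist concentrations, or apparent pA2 at a single antagonist concentration assuming unit slope (mean of three or four observations).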

Kd (Substance-K receptor): 15.8 µM
Structure (SMILES): CSCC[C@H]1NC(=O)[C@H](CC(C)C)N2C=CC(NC(=O)[C@H](Cc3ccccc3)NC(=O)[C@@H](Cc3ccccc3)NC(=O)C(CCC(N)=O)NC1=O)C2=O (some centres not stated)

Kd (Substance-K receptor): 0.00794 µM
Kd (Substance-P receptor): 2 µM
Kd (Neuromedin-K receptor): 7.94 µM
Structure (SMILES): CSCC[C@@H]1NC(=O)[C@H](CC(C)C)NC(=O)CNC(=O)[C@H](Cc2ccccc2)NC(=O)[C@H](Cc2c[nH]c3ccccc23)NC(=O)[C@H](CCC(N)=O)NC1=O (cyclo(FGLMQW))

Kd (Substance-K receptor): 0.631 µM
Structure (SMILES): CSCC[C@@H]1NC(=O)[C@H](CC(C)C)NC(=O)[C@H](Cc2ccccc2)NC(=O)[C@H](Cc2c[nH]c3ccccc23)NC(=O)[C@H](CCC(N)=O)NC1=O (cyclo(FLMQW))

More lines, now with the values behind:

Structure (SMILES): CSCC[C@H]1NC(=O)[C@H](CC(C)C)NC(=O)[C@@H]2CCCN2C(=O)[C@H](Cc2ccccc2)NC(=O)[C@@H](Cc2c[nH]c3ccccc23)NC(=O)[C@H](CCC(N)=O)NC1=O
Kd (Substance-K receptor): 15.8 µM

Structure (SMILES): CSCC[C@H]1NC(=O)[C@H](CC(C)C)NC(=O)[C@H]2CCCN2C(=O)[C@H](Cc2ccccc2)NC(=O)[C@@H](Cc2c[nH]c3ccccc23)NC(=O)[C@H](CCC(N)=O)NC1=O
Kd (Substance-K receptor): 20 µM
